Measured values from different studies.
Lines come from different studies, so protocols differ.
Target: Serine/threonine-protein kinase mTOR (MTOR, Homo sapiens, UniProt P42345)

CN([C@@H]1CCc2c(CC(=O)O)c3ccccc3n2C1)S(=O)(=O)c1ccc(F)cc1  remaining binding (cell-free assay, competition with immobilised ligand; 1 µM): 100%
Nc1ncnc2occ(-c3ccc(NC(=O)Nc4cc(C(F)(F)F)ccc4F)cc3)c12  remaining activity (enzyme activity, inhibitor; 20 µM): 74%
C=CC(=O)Nc1cc(Nc2nccc(Nc3cc(Cl)c(F)cc3C(C)(C)O)n2)c(OC)cc1N1CC[C@@H](N(C)C)C1  inhibition (enzyme activity, inhibitor; 1 µM): 6%
CC(C)CCn1c(SCC(=O)Nc2ccccc2C(F)(F)F)nc2nccnc2c1=O  inhibition (enzyme activity, inhibitor; 10 µM): < 20%
CS(=O)(=O)NCC[C@H](NC(=O)c1cncc2c1cnn2-c1ccc(F)cc1)c1ccnc(S(C)(=O)=O)c1  remaining binding (cell-free assay, competition with immobilised ligand; 1 µM): 88%
CC(C)(C)c1nc2c(s1)c1nc(N)ncc1c1ccc(NS(=O)(=O)c3c(F)cccc3F)c(F)c12  remaining activity (enzyme activity, inhibitor, radiometric; 1 µM): 103%
Cc1noc([C@H]2C[C@@H](c3ccc(C(F)(F)F)cc3)CN(C(=O)N3CCS(=O)(=O)C3)C2)n1  remaining binding (cell-free assay, competition with immobilised ligand; 1 µM): 92%
COc1cc(Cl)c(C(=O)N[C@@H](CN[C@H]2CC[C@@H](N)CC2)Cc2ccc(C#N)cc2)cc1-c1ccc(CN[C@H](C)c2ccc(C)cc2)o1  remaining activity (enzyme activity, inhibitor; 1 µM): 98%
CS(=O)(=O)Nc1cccc(-c2csc(NC(=O)CSc3nc4nccnc4c(=O)n3CCc3ccccc3)n2)c1  inhibition (enzyme activity, inhibitor; 10 µM): 1%
CCCS(=O)(=O)Nc1ccc(F)c(C(=O)c2c[nH]c3ncc(-c4ccc(Cl)cc4)cc23)c1F  inhibition (enzyme activity, inhibitor; 1 µM): < 10%
CN1CC(Oc2cnc(C#N)cc2-c2ccn3nc(NC(=O)C4CC4)cc3c2)C1  inhibition (enzyme activity, inhibitor; 1 µM): 1%
COc1cc2ncnc(Nc3ccc(Oc4ccccc4)cc3C)c2cc1OC  inhibition (enzyme activity, inhibitor; 1 µM): 1%
Cc1ccc(C(=O)NCc2ccsc2)cc1C#Cc1cn(C(C)C)c2ncnc(N)c12  activity vs control (enzyme activity, inhibitor; 1 µM): 105%
C[C@@H](c1cccc(C#N)c1)n1cc(Cl)cc(C(N)=O)c1=N  remaining binding (cell-free assay, competition with immobilised ligand; 1 µM): 96%
N[C@@H]1CCN(c2nccc(-c3cnn4ncccc34)n2)C1  remaining binding (binding; 1 µM): 99%
CCCCN(CCCC)C(=O)CN1C[C@@H](c2cc(OC)c3c(c2)OCO3)[C@H](C(=O)O)[C@H]1CC(C)(C)CCC  remaining binding (cell-free assay, competition with immobilised ligand; 1 µM): 100%
CNCc1ccc(-c2cc(-c3nc(-c4ccc(S(=O)(=O)C(C)C)cc4)cnc3N)on2)cc1  inhibition (enzyme activity, inhibitor; 0.4 µM): 0%
